# TRPC4 act: TRPC4 (mouse) channel activation | HEK293 TRPC4beta/mu-opioid, Fluo4 calcium fluorescence; stronger effect = higher value | actives 0.49% (n = 310,000) | B-score at 10 µM;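 active means B-score above 5 SD of library B-scores, and initial fluorescence ratio not above library mean plus 5 SD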;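 further: positive B-score marks a calcium rise read as TRPC4 activation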
# Target sequence (Q9QUQ5 whole entry, looked up): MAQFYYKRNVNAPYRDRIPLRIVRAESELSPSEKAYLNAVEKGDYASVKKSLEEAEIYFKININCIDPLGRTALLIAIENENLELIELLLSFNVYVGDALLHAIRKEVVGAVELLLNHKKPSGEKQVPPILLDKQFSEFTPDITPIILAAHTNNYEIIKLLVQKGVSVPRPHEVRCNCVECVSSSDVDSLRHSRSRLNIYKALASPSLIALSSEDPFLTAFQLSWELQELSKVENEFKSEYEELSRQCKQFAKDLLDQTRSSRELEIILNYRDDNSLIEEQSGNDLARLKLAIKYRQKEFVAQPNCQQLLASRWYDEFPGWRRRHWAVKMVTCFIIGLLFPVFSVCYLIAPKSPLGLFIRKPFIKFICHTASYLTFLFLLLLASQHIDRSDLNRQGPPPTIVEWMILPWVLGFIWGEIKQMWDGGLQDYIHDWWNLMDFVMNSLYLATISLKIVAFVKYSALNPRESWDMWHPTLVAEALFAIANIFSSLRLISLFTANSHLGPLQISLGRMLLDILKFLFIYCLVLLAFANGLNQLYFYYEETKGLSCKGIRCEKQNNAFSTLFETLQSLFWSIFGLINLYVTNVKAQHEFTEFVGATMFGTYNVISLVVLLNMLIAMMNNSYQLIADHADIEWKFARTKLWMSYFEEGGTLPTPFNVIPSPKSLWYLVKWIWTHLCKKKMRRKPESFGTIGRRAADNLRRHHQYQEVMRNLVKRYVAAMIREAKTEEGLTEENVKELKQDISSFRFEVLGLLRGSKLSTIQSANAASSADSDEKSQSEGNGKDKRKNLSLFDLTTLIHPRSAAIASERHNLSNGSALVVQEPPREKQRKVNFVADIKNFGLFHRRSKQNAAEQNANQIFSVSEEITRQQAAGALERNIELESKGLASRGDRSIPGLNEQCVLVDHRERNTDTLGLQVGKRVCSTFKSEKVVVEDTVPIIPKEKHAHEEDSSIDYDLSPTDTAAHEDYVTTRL
#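 Material: HEK293 stable line with TRPC4beta plus mu-opioid receptor; technique: Fluo4 calcium-sensitive dye fluorescence, kinetic, 1 Hz baseline; timing: Fluo4 dye loading 45 min at room temperature, 110 s recording; controls: assay buffer as low control, maximal DAMGO as high control; read-out: integrated baseline-normalised fluorescence ratio, converted to per-well B score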
# TRPC4 potent: allosterically enhances the mouse TRPC4 cation channel | Q9QUQ5 | B-score at 10 µM | HEK293 TRPC4beta/mu-opioid, DAMGO EC20, Fluo-4 Ca2+ flux; stronger effect = higher value | actives 0.42% (n = 310,000);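 active means B-score of calcium response area above 5 SD of library B-scores, with initial fluorescence ratio within 5 SD of library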;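 further: B-score of integrated fluorescence ratio over time as area under calcium response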
# TRPC6 inhibitor: blocks the mouse TRPC6 cation channel; Q61143; HEK293-TRPC6, membrane potential dye, ACh-evoked depolarization; stronger effect = lower value; B-score at 10 µM; actives 1.1% (n = 310,000); AID 2553;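 active means B-score under library mean minus 3 SD, initial fluorescence not abnormally high, positive integrated signal ratio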;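 further: B-score derived from integrated fluorescence ratio over the kinetic read; more negative B-score means stronger inhibition of depolarization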
# TRPC4 block: inhibitors of mouse TRPC4 channel; Q9QUQ5; HEK293 TRPC4beta/mu-opioid, DAMGO-evoked Fluo4 calcium flux; stronger effect = lower value; B-score at 10 µM; actives 0.39% (n = 300,000); AID 2247;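 active means B-score over 3 SD under the library average, no early fluorescence shift, positive overall ratio signal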
#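 test system = HEK293 cells with stable TRPC4beta plus mu-opioid receptor expression | detection = Fluo4 Ca2+ flux fluorescence | read-out = integrated fluorescence ratio relative to baseline, converted to per-well B score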
# TRPC6 act: mouse TRPC6 channel activation. Q61143. HEK293-TRPC6 membrane potential dye fluorescence; stronger effect = higher value. B-score at 10 µM. actives 0.13% (n = 310,000). AID 2550;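 active means B-score of the integrated fluorescence ratio above library mean plus 3 SD, and starting fluorescence ratio within library mean plus 5 SD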;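 further: higher score means more depolarization so channel activation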
# TRPC4 sel inh 2: second check of whether TRPC6 inhibitors also affect mouse TRPC4; shares compounds with TRPC6 inhibitor; actives 42% (n = 920); HEK293 TRPC4/MOR, membrane potential dye fluorescence; channel activated by saturating DAMGO dose; inhibition, % at 10 µM; AID 2776;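 active means compounds whose fluorescence signal differed from control wells by over 3 SD, either direction, in both duplicate plates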
# TRPC4 spec: selectivity of TRPC6 inhibitors: effect on mouse TRPC4 | shares compounds with TRPC6 inhibitor | HEK293 TRPC4/mu-opioid, membrane potential fluorescence | activity change, negative = inhibition, % at 10 µM | actives 61% (n = 920);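 active means rise or fall in signal beyond 3 SD of buffer-only wells in both replicate plates, either sign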;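 further: integrated kinetic ratio of fluorescence range over baseline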
# HEK293 MPD ctr 2-1: parental HEK293 nonspecific activity of TRPC6 inhibitors, second screen. signal change vs control, % at 10 µM. AID 2779. actives 31% (n = 920). parental HEK293 membrane potential dye fluorescence; maximal acetylcholine challenge after compound addition. shares compounds with TRPC6 inhibitor;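 active means membrane potential signal moving either way by over 3 SD of the maximum-effect control, in both duplicate plates, meaning non-specific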
# HEK293 MPD ctr-1: parental HEK293 nonspecific activity of TRPC6 inhibitors; shares compounds with TRPC6 inhibitor; parental HEK293 membrane potential dye fluorescence; membrane potential signal change, % at 10 µM; actives 60% (n = 920);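 active means membrane potential signal shifting up or down by more than 3 SD of buffer-only wells, on both duplicate plates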
# HEK293 MPD ctr-2: counter-screen for TRPC6 modulators: effect in parental HEK293 cells; membrane potential signal change, % at 10 µM; shares compounds with TRPC6 inhibitor; actives 51% (n = 2,400); membrane potential dye fluorescence;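 active means membrane potential signal moves up or down beyond 5 SD from buffer-only wells, on both duplicate plates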
# HEK293 MPD ctr 2-2: parental HEK293 nonspecific activity of TRPC6 modulators, second screen | shares compounds with TRPC6 inhibitor | actives 14% (n = 2,400) | inhibition, % at 10 µM | membrane potential dye fluorescence; after compound, maximal acetylcholine stimulation | AID 488926;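 active means membrane potential signal drops by more than 5 SD from the mean control signal, in both duplicate plates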;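 further: plate controls were acetylcholine ECmax control wells for no effect and buffer only wells for full effect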
# TRPC4 ctr mod: tests whether TRPC6 modulators also affect mouse TRPC4. percent change from control (negative = decrease, positive = increase), % at 10 µM. HEK293 TRPC4/mu-opioid, membrane potential fluorescence. actives 69% (n = 2,400). shares compounds with TRPC6 inhibitor;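 active means membrane potential signal moved up or down beyond 5 SD of buffer control wells, in both duplicate plates, actives on both sides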;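 further: plate controls were assay buffer wells for no effect and DAMGO maximal-effect wells for full effect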
# TRPC4 ctr inh 2: mouse TRPC4 off-target activity of TRPC6 modulators, second screen; inhibition, % at 10 µM; HEK293 TRPC4/mu-opioid, membrane potential dye fluorescence; stimulated with maximal-effect DAMGO; shares compounds with TRPC6 inhibitor; actives 55% (n = 2,400);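 active means drop in membrane potential signal beyond 5 SD of the control wells in both duplicate plates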;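 further: TRPC4 counter screen for TRPC6 hits run under conditions tuned for TRPC6 not TRPC4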
# TRPC6 inh conf: confirmation of mouse TRPC6 inhibitors; shares compounds with TRPC6 inhibitor; HEK293-TRPC6, membrane potential dye, ACh-evoked depolarization; inhibition, % at 10 µM; actives 43% (n = 3,300); AID 488960;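 active means fluorescence ratio falls more than 5 SD below the full-stimulation control mean, in both duplicate runs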;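 further: integrated fluorescence ratio of peak minus minimum over baseline after agonist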
# TRPC6 act confirm: mouse TRPC6 activator confirmation | shares compounds with TRPC6 inhibitor | HEK293-TRPC6 membrane potential dye fluorescence, FDSS | activation, % at 10 µM | actives 11% (n = 2,800) | AID 488961;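 active means ratio signal rise beyond 5 SD above unstimulated control wells' mean, seen in both duplicate runs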;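 further: plate controls were buffer EC0 wells for no effect and acetylcholine ECmax response for full effect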
# * = called active by the depositor; i = inactive; · = not tested or not shown. In the library only some 2.3% were active in any assay of this set; here they are far more common.
SMILES,TRPC4 act,TRPC4 potent,TRPC6 inhibitor,TRPC4 block,TRPC6 act,HEK293 MPD ctr-2,HEK293 MPD ctr 2-2,TRPC4 ctr mod,TRPC4 ctr inh 2,TRPC6 inh conf,TRPC6 act confirm,others
Cc1cc(N2C(=O)NC(=O)CC2C)c(C)cc1C(C)C (configuration not stated),i,i,-5.1*,i,i,i,i,i,i,i,i,
COc1ccc2nc3ccccc3nc2c1NC(=O)c1ccc(Cl)cc1Cl,i,i,i,i,i,·,·,·,·,·,·,
COC(=O)Cc1cc(=O)oc2cc(OC)ccc12,i,i,i,i,i,·,·,·,·,·,·,
COc1ccc(-n2cnnc2SCC(=O)N(C)c2ccccc2)cc1,i,i,i,i,i,·,·,·,·,·,·,
CN(C)CCCNc1c2ccccc2nc2ccccc12,i,i,-11*,-6*,i,-268%*,177%*,-44%*,78%*,88%*,i,
CCCCS(=O)(=O)N1CCN(S(=O)(=O)c2cccs2)CC1,i,i,i,i,i,·,·,·,·,·,·,
CCc1cc(C(=O)N2CCCC(CCC(=O)NCc3cccc(OC)c3)C2)no1 (configuration not stated),i,i,i,i,i,·,·,·,·,·,·,
COc1cc(/C=C2\C(=N)N3N=CSC3=NC2=O)ccc1OS(=O)(=O)c1ccccc1,i,i,i,i,i,·,·,·,·,·,·,
Cc1ccc(S(=O)(=O)NCCNc2ccc([N+](=O)[O-])cc2)cc1,i,i,-5.6*,i,i,i,i,-14%*,i,i,i,
CCOC(=O)c1cnc2ccc(OCC)cc2c1NCCCN1CCOCC1,i,i,-6.1*,i,i,i,80%*,21%*,34%*,42%*,i,
O=C(NCCCN1CCOCC1)c1ccc2c(c1)N(Cc1cccc(Cl)c1)C(=O)CS2,i,i,-5*,i,i,664%*,160%*,133%*,41%*,93%*,·,
Cc1ccc(C)c(N2CC(O)(c3cccs3)[N+]3=C2CCCC3)c1 (configuration not stated),i,i,i,i,i,·,·,·,·,·,·,
CCC1CCCCN1CCn1c(=S)[nH]c2cc(OC)c(OC)cc2c1=O (configuration not stated),i,i,-6.3*,i,i,i,i,10%*,28%*,i,i,
CCc1ccc(C(=O)NCc2cnn(C)c2)s1,i,i,i,i,i,·,·,·,·,·,·,
O=C(N/N=C\c1ccc(Br)o1)C1COc2ccccc2O1 (configuration not stated),i,i,i,i,i,·,·,·,·,·,·,
COc1ccc(C(=O)C2CCCN(Cc3cc(C)c(O)c(C)c3)C2)c(OC)c1 (configuration not stated),i,i,i,i,i,·,·,·,·,·,·,
O=Cc1cn(CCOc2ccccc2F)c2ccccc12,i,i,i,i,i,·,·,·,·,·,·,
COC(=O)Cn1c(CN2CCc3ccccc3C2)nc2c1c(=O)n(C)c(=O)n2C,i,i,i,i,i,·,·,·,·,·,·,
CCOC(=O)N1CCC(N2Cc3cccc(C(=O)N4CCN(c5cccc(Cl)c5)CC4)c3C2=O)CC1,i,i,-6.3*,i,i,100%*,i,22%*,i,42%*,·,
CN1CCN(c2ccc(C(=O)c3ccc(Br)cc3)cc2[N+](=O)[O-])CC1,i,i,-5.9*,i,i,i,i,-13%*,43%*,i,i,
COc1ccc(OC)c(Nc2nc(NCCO)c3ccccc3n2)c1,i,i,-9*,-5*,i,·,·,·,·,79%*,i,TRPC4 sel inh 2=44%*;TRPC4 spec=-24%*;HEK293 MPD ctr 2-1=32%*;HEK293 MPD ctr-1=-274%*
CCOC(=O)Nc1ccc2c(c1)N(CCCN(C)C)c1ccccc1CC2,i,i,-7.8*,i,i,·,·,·,·,51%*,i,TRPC4 sel inh 2=i;TRPC4 spec=i;HEK293 MPD ctr 2-1=i;HEK293 MPD ctr-1=i
Cc1cc(C[n+]2ncsc2N)c2ncccc2c1,i,i,i,i,i,·,·,·,·,·,·,
COc1ccc(CCC(C)NC2CCCCCCC2)cc1 (configuration not stated),i,i,-5.7*,i,i,289%*,i,64%*,76%*,56%*,·,
CCN1CCc2c(OCc3ccccc3)cccc2C1=O,i,i,-5.6*,i,i,126%*,i,21%*,i,i,·,
COC(=O)c1ccc(Oc2nc(C)cc(Oc3ccccc3)n2)cc1,i,i,-7.8*,i,i,·,·,·,·,i,i,TRPC4 sel inh 2=i;TRPC4 spec=1.0%*;HEK293 MPD ctr 2-1=i;HEK293 MPD ctr-1=1.6%*
CCCCn1c(N)nc2ccccc21,i,i,i,i,i,·,·,·,·,·,·,
O=C(Cn1c(-c2ccccc2)c[n+]2ccsc12)c1ccccc1,i,i,-5.3*,-11*,i,i,i,16%*,58%*,i,i,
C#CC1CCCCC1NC(=O)Nc1cnccc1C(F)(F)F (configuration not stated),i,i,i,i,i,·,·,·,·,·,·,
